# Molecular target: T1, Mitogen-activated protein kinase kinase kinase 5 (Homo sapiens, UniProt Q99683)
# T1 sequence (Q99683 whole entry): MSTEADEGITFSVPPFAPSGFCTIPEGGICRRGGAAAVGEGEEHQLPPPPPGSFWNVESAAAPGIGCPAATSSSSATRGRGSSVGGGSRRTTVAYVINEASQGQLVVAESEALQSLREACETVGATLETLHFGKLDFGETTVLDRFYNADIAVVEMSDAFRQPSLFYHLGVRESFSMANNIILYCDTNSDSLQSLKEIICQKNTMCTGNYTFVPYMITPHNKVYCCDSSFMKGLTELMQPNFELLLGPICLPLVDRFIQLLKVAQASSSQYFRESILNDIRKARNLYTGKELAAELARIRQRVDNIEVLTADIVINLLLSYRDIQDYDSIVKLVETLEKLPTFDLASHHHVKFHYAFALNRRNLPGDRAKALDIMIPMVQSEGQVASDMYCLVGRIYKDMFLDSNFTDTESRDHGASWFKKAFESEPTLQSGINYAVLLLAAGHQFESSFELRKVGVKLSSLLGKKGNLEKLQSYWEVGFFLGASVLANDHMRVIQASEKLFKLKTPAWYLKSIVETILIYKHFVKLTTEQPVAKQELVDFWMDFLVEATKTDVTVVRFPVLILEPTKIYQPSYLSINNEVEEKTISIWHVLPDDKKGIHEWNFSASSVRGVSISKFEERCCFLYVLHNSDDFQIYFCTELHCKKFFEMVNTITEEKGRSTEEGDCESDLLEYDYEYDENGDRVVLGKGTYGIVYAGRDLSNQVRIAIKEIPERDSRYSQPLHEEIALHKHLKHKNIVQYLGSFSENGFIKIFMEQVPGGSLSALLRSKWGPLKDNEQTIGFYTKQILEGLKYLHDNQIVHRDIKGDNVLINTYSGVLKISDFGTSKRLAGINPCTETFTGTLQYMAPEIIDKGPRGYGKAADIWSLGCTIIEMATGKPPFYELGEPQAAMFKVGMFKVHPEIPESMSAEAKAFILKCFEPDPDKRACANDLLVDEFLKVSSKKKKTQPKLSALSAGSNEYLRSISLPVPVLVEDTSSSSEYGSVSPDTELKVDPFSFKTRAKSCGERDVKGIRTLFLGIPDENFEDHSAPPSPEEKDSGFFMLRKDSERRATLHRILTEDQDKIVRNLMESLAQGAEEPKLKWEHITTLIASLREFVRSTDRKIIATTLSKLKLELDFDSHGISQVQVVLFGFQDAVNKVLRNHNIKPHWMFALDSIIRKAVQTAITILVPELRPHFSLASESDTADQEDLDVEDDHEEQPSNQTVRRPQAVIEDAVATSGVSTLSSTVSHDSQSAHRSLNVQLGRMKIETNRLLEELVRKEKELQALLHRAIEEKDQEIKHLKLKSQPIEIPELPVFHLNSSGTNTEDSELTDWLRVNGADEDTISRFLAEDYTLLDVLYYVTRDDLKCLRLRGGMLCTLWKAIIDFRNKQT
# Assay: Inhibition of ASK1 (unknown origin)
row,Compound,IC50 [nM]
1,Cc1cc(F)c(C(=O)Nc2cccc(-c3nncn3[C@@H](C)C(F)(F)F)n2)cc1-n1cnc(C2CC2)c1,4.3

# Molecular target: T1, Mitogen-activated protein kinase kinase kinase 5
# Assay: Inhibition of N-terminal GST-tagged recombinant human full length ASK1 expressed in baculovirus-infected Sf21 cells using STK-Substrate-3 biotin as substrate in presence of ATP measured after 2 hrs by HTRF assay
# Procedure, shortened: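 HTRF assay with full-length recombinant human ASK1 at final 2 nM, in buffer containing 5 mM MgCl₂ and 1 mM DTT, 2% DMSO. Reaction run with STK-Substrate 3-biotin (final 2 µM) and ATP for 2 h at rt. STK S3 antibody-Eu then added and incubated a further 1 h. Read at 340 nm excitation and 665 nm emission. IC50 reported as mean ± SD from two independent experiments.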
row,Compound,IC50 [nM]
1,CC(C)n1cnnc1-c1cccc(NC(=O)c2cc3ccccc3o2)n1,152
2,CC(C)n1cnnc1-c1cccc(NC(=O)c2cc3cccc(-c4ccsc4)c3[nH]2)n1,153
3,C[C@H](CO)n1cnnc1-c1cccc(NC(=O)c2cc3ccccc3[nH]2)n1,65.5
4,CC(C)n1cnnc1-c1cccc(NC(=O)c2cc3cccc(-c4ccncc4)c3[nH]2)n1,23.1
5,Cc1c(C(=O)Nc2cccc(-c3nncn3C(C)C)n2)[nH]c2ccccc12,88.2
6,CC(=O)Nc1cccc2cc(C(=O)Nc3cccc(-c4nncn4C(C)C)n3)[nH]c12,240
7,CC(C)n1cnnc1-c1cccc(NC(=O)c2cc3ccccc3n2C)n1,743
8,CC(C)n1cnnc1-c1cccc(NC(=O)c2nc3ccccc3s2)n1,506
9,Cc1c(C(=O)Nc2cccc(-c3nncn3C(C)C)n2)oc2ccccc12,1110
10,CC(C)n1cnnc1-c1cccc(NC(=O)c2[nH]c3ccccc3c2-c2ccoc2)n1,143
11,Cc1c(C(=O)Nc2cccc(-n3cnnn3)c2)oc2ccccc12,16700

# More lines, now with the values ahead:
row,IC50 [nM],Compound
1,73.7,CC(C)n1cnnc1-c1cccc(NC(=O)c2cc3ccc(-c4cnn(C5CCOCC5)c4)cc3[nH]2)n1
2,91.1,CCOC(C)n1cc(-c2ccc3cc(C(=O)Nc4cccc(-c5nncn5C(C)C)n4)[nH]c3c2)cn1 (stereo not drawn)
3,68.5,CC(C)n1cnnc1-c1cccc(NC(=O)c2cc3ccc(-c4cccnc4)cc3[nH]2)n1
4,37.5,CC(C)n1cnnc1-c1cccc(NC(=O)c2cc3ccc(-c4cn[nH]c4)cc3[nH]2)n1
5,19.6,CC(C)n1cnnc1-c1cccc(NC(=O)c2cc3c(-c4cnn(C)c4)cccc3[nH]2)n1
6,125,CC(C)n1cnnc1-c1cccc(NC(=O)c2cc3cccnc3[nH]2)n1
7,54.3,COc1ccc2cc(C(=O)Nc3cccc(-c4nncn4C(C)C)n3)[nH]c2c1
8,89.6,CC(C)n1cnnc1-c1cccc(NC(=O)c2cc3cccc(Cl)c3[nH]2)n1
9,41.4,CC(C)n1cnnc1-c1cccc(NC(=O)c2cc3ccccc3[nH]2)n1
10,31.6,CC(C)n1cnnc1-c1cccc(NC(=O)c2cc3cc(-c4cn[nH]c4)ccc3[nH]2)n1
11,38.9,CC(C)n1cnnc1-c1cccc(NC(=O)c2cc3cccc(-c4cn[nH]c4)c3[nH]2)n1

# From ChEMBL document CHEMBL4819011, “Structure-based discovery of 1H-indole-2-carboxamide derivatives as potent ASK1 inhibitors for potential treatment of ulcerative colitis” (Eur J Med Chem, 2021)
